Shown are actives, neighbours in structure and some others; about 1.4% of the full set was active somewhere.
HDAC3 inhib: human HDAC3 inhibition | recombinant HDAC3, fluorogenic peptide/trypsin coupled, fluorescence | 320,000 tested, 0.15% active | inhibition, % at 8.3 µM; in the data active = inhibition above about 26%, passing the limit was not always enough; inconclusive = no clear call, values can overlap the other calls
Target sequence (O15379 whole entry, looked up): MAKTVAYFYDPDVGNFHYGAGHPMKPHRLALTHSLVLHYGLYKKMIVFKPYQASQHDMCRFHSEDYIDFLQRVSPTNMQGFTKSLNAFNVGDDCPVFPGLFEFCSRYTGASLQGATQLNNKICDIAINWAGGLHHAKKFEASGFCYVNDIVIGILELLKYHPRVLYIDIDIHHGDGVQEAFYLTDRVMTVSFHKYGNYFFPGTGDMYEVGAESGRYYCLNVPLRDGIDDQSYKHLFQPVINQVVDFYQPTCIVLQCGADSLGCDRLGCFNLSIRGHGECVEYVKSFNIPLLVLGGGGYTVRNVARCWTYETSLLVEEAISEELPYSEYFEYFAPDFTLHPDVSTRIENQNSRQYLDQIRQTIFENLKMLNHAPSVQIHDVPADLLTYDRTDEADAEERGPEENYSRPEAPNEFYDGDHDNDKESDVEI
IDE inh: inhibitors of human insulin-degrading enzyme in cells; HEK cells, FAbetaB cleavage, fluorescence polarization; inhibition, % at 5.59 µM; 320,000 tested, 0.41% active; AID 434962; P14735;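 active = percent inhibition above the average of all tested compounds plus 3 SD, set per screening campaign, cut at about 16% in these data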;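 also: IDE supplied by intact live HEK cells; FP after avidin binding of uncleaved biotin substrate so inhibition keeps polarization high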
TbMetRS inhib: blocks T. brucei methionyl-tRNA synthetase activity; purified T. brucei MetRS, ATP depletion, Kinase-Glo luminescence; inhibition, % at 11.9 µM; 360,000 tested, 0.4% active; AID 624268;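 active = inhibition above a per-plate cutoff of the control wells' mean inhibition plus 3 SD, cut at about 5.5% in these data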
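Measured by: Kinase-Glo luciferase luminescence reporting remaining unconsumed ATP. Material: purified T. brucei MetRS enzyme. Doses: 11.9 µM compound single dose, 0.9% DMSO. Medium: HEPES buffer containing pyrophosphatase, BSA, spermine, DTT. Times: 15 min preincubation, 2 h reaction, all 25 °C. Reagent: methionine, ATP and bulk E. coli tRNA.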
CR mimetic SO: lowers age-related superoxide in aged yeast cells | 330,000 tested, 0.18% active | S. cerevisiae aged cells, superoxide DHE fluorescence; hits give low values | AID 2690 | superoxide response (% of plate mean), % at 10 µM;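 active = superoxide response under a set limit, about three screen SD below normal, cut at about 65% in these data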;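 also: yeast aged for seven days with compound at 30 °C before DHE staining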
IDE act: IDE (human) activation, cell-based; P14735; HEK cells, FAbeta-B cleavage, fluorescence polarization; 0% vehicle, 100% cell-free pure enzyme wells; activation, % at 5.96 µM; 340,000 tested, 0.073% active; AID 493087;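 active = activation above the mean of all tested compounds plus 3 SD, set per screening campaign, cut at about 17% in these data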
Efflux pump inh: blocks antifungal efflux pumps in multiplex yeast assay. 330,000 tested, 0.44% active. S. cerevisiae Candida pump triplex, Nile Red efflux. inhibition, % at 10 µM;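 active = plate passing quality check with inhibition over a set limit, or well fluorescence over plate mean plus 4 SD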;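 also: Nile Red retained in pooled yeast measured as flow cytometry median fluorescence; higher means more Nile Red kept so more efflux inhibition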
IDE inh confirm: confirmation of human insulin-degrading enzyme inhibitors in cells | shares compounds with IDE inh | HEK cells, FAbetaB cleavage, fluorescence polarization | inhibition, % at 5.59 µM | 1,200 tested, 51% active | AID 435028;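 active = mean inhibition across triplicate wells above the cutoff set by the earlier primary insulin-degrading enzyme screen, cut at about 16% in these data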
HEK293 tox: kills HEK cells in IDE inhibitor counter-screen | shares compounds with IDE inh | HEK293 cytotoxicity, ATP luminescence | inhibition, % at 5.59 µM | 1,200 tested, 28% active; in the data active = inhibition above about 22%
Cmpd fluor yeast: compound fluorescence in yeast efflux pump counter-screen | 1,700 tested, 4% active | shares compounds with Efflux pump inh | S. cerevisiae AD/pABC3, flow cytometry | fluorescence ratio to DMSO, % at 10 µM | AID 588517;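 active = fluorescence ratio to DMSO above its plate's cutoff, the plate mean ratio plus 5 SD, cut at about 210% in these data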;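 also: unstained yeast with no Nile Red so the signal is compound autofluorescence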
CaMdr1 efflux inh: Candida Mdr1 efflux pump inhibition. shares compounds with Efflux pump inh. S. cerevisiae AD/CaMDR1, Nile Red efflux, flow cytometry. inhibition, % at 10 µM. 1,700 tested, 1% active; in the data active = inhibition above about 26%;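 also: higher means more Nile Red retained so more efflux inhibition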
CaCdr2 efflux inh: inhibitors of Candida albicans Cdr2 efflux pump; 1,700 tested, 4% active; S. cerevisiae AD/CaCDR2, Nile Red retention, flow cytometry; Nile Red retention ratio vs DMSO, % at 10 µM; shares compounds with Efflux pump inh; in the data active = Nile Red retention ratio vs DMSO above about 190%;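 also: higher ratio means more blocking of Cdr2 efflux of the dye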
CaCdr1 efflux inh: blocks the Candida albicans Cdr1 efflux pump in yeast; shares compounds with Efflux pump inh; S. cerevisiae AD/CaCDR1, Nile Red efflux, flow cytometry; inhibition, % at 10 µM; 1,700 tested, 1% active; AID 588522;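 active = inhibition above the screen-wide mean plus twice its standard deviation, cut at about 32% in these data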
Of the large screens only hits and unclear results are named; the others gave an inactive call (follow-up assays come after a bar, where shown).

COc1cc(/C=C2\SC(=S)N(Nc3ncc(C(F)(F)F)cc3Cl)C2=O)ccc1O	IDE inh 51 | IDE inh confirm 129 | HEK293 tox inactive | Cmpd fluor yeast 478 | CaMdr1 efflux inh inactive | CaCdr2 efflux inh inactive | CaCdr1 efflux inh inactive
CC(=O)Nc1ccc(C2=NNC(=Nc3ccc(S(=O)(=O)N4CCOCC4)cc3)SC2)cc1	IDE inh 22 | IDE inh confirm inactive | HEK293 tox inactive
CN(C)c1ccc(/C=C2\SC(=S)N(Nc3ncc(C(F)(F)F)cc3Cl)C2=O)cc1	IDE inh 49, Efflux pump inh 1.2 | IDE inh confirm 130 | HEK293 tox inactive | Cmpd fluor yeast active | CaMdr1 efflux inh inactive | CaCdr2 efflux inh 237 | CaCdr1 efflux inh inactive
Cc1cccc(Nc2nc(N)c(C#N)c(CC#N)c2C#N)c1	IDE inh 26 | IDE inh confirm 19 | HEK293 tox inactive
Cc1cc(C)cc(Nc2cnn(C34CC5CC(CC(CC(=O)O)(C5)C3)C4)c(=O)c2Cl)c1	IDE inh 32 | IDE inh confirm 18 | HEK293 tox inactive
Cc1c(C(=O)NC(c2ccccn2)C(F)(F)F)oc2c(F)cccc12 (stereo unspecified)	none
Cc1ccc(SCC(=O)OCC(=O)NC(C)c2ccc(F)cc2)cc1 (stereo unspecified)	none
CCOC(=O)N1CCN(C(=O)c2cccn3c(=O)c4cc(Cl)ccc4nc23)CC1	IDE inh 16 | IDE inh confirm inactive | HEK293 tox inactive
Cc1ccc(/C=C/c2ccc(N(C)C)cc2)[n+](C)c1	IDE inh 18, Efflux pump inh 4.4 | IDE inh confirm 25 | HEK293 tox 91 | Cmpd fluor yeast active | CaMdr1 efflux inh 34 | CaCdr2 efflux inh inactive | CaCdr1 efflux inh inactive
Cc1ccc(NC(=O)CN(C)C2CCCCC2)cc1Br	none
O=C(Nc1ccc(Cl)c(Cl)c1)c1ccccc1	none
Cc1ccc2[nH]c3c(N4CCOCC4)ncnc3c2c1	IDE inh 29 | IDE inh confirm inactive | HEK293 tox inactive
N#CCc1nc2ccc(S(=O)(=O)N3CCOCC3)cc2s1	IDE inh 46 | IDE inh confirm inactive | HEK293 tox inactive
COC(=O)c1c(C(=O)OC)c(-c2ccc(Cl)cc2)n2c1CS(=O)(=O)C2	none (no result: IDE act)
CC(=O)c1ccc(N2CCN(C(=O)/C=C/c3ccc(S(=O)(=O)NCc4ccco4)cc3)CC2)cc1	IDE inh 21 | IDE inh confirm inactive | HEK293 tox 49
CN(C)c1ccc(/C=C(\C#N)C(=O)NCc2ccco2)cc1	IDE inh 22 (no result: HDAC3 inhib, TbMetRS inhib, IDE act) | IDE inh confirm inactive | HEK293 tox inactive
CCn1cc(/C=C(\NC(=O)c2ccccc2Cl)C(=O)N2CCN(C)CC2)c2ccccc21	none (no result: HDAC3 inhib, IDE inh, CR mimetic SO, Efflux pump inh)
Cc1ccccc1-c1nc(CS(=O)(=O)CC(=O)N2CCN(C)CC2)c(C)o1	none
Cc1[nH]n(-c2ccccc2)c(=S)c1C=NCCCN=Cc1c(C)[nH]n(-c2ccccc2)c1=S	IDE inh 32.3 | IDE inh confirm inactive | HEK293 tox 122.6
COc1cc2c(cc1NC(=O)CSc1nnc(Cc3cccs3)n1Cc1ccco1)oc1ccccc12	none | Cmpd fluor yeast inactive | CaMdr1 efflux inh inactive | CaCdr2 efflux inh inactive | CaCdr1 efflux inh inactive
Cc1cc(C)cc(C(=O)N[C@@H](C)C(=O)N2CCC3(CC2)NCCc2[nH]cnc23)c1	none
NC(=O)c1nc(-c2cccs2)nc2c1[nH]c(=O)n2-c1ccc(F)cc1	none | Cmpd fluor yeast inactive | CaMdr1 efflux inh inactive | CaCdr2 efflux inh inactive | CaCdr1 efflux inh inactive
COc1cc(/C=C2\SC(=S)N(NC(=O)c3cccnc3)C2=O)ccc1O	IDE inh 114 | IDE inh confirm 159 | HEK293 tox inactive | Cmpd fluor yeast inactive | CaMdr1 efflux inh inactive | CaCdr2 efflux inh inactive | CaCdr1 efflux inh inactive
CCC/C(C#Cc1ccc(N(C)C)cc1)=C1/c2ccccc2C(=O)N1c1ccccc1	IDE inh 21.8 | IDE inh confirm inactive | HEK293 tox 25.6
CCOC(=O)C1=C(c2ccccc2)N=c2s/c(=C\c3ccc(O)cc3)c(=O)n2C1c1cccs1 (stereo unspecified)	IDE inh 23 | IDE inh confirm 115 | HEK293 tox 41
O=C(CN1CCN(C(=O)c2ccccc2)CC1)Nc1cccc(S(=O)(=O)N2CCCC2)c1	none (no result: HDAC3 inhib, IDE inh, CR mimetic SO, Efflux pump inh)
CCOC(=O)c1sc(Nc2nc3c(OC)cccc3s2)nc1C	IDE inh 17 | IDE inh confirm inactive | HEK293 tox inactive
Cc1occc1C(=O)N/N=C/c1ccc(OCc2ccccc2)cc1	none
O=C(NN1C(=O)/C(=C/c2ccc(O)c(O)c2)SC1=S)c1ccccc1	IDE inh 43, Efflux pump inh 3.4 | IDE inh confirm 87 | HEK293 tox inactive | Cmpd fluor yeast inactive | CaMdr1 efflux inh inactive | CaCdr2 efflux inh inactive | CaCdr1 efflux inh inactive
Cc1cccc(N2CCN(C(=O)CCNC(=O)Cn3ccc4ccccc4c3=O)CC2)c1C	IDE inh 16.9 | IDE inh confirm inactive | HEK293 tox inactive
Oc1ccc(Cl)cc1C=Nc1ccc2c3c(cccc13)CC2	IDE inh 42, Efflux pump inh 4.4 (no result: HDAC3 inhib) | IDE inh confirm inactive | HEK293 tox inactive | Cmpd fluor yeast inactive | CaMdr1 efflux inh inactive | CaCdr2 efflux inh inactive | CaCdr1 efflux inh inactive
Nc1cc(=O)[nH]c(N2CCN(c3ccccc3)CC2)n1	none
O=C1c2c(-c3ccc(Br)cc3)noc2CCN1Cc1cn(C2CCCC2)nn1	none (no result: HDAC3 inhib, IDE inh, CR mimetic SO, IDE act, Efflux pump inh)
COc1ccc2c(c1)c(/C=C/c1cc[n+](C)cc1)cn2C	IDE inh 27, Efflux pump inh 16 | IDE inh confirm 47 | HEK293 tox 44 | Cmpd fluor yeast active | CaMdr1 efflux inh inactive | CaCdr2 efflux inh inactive | CaCdr1 efflux inh inactive
CCN(CC)S(=O)(=O)c1cccc(C(=O)OCC(=O)NCCN2C(=O)CSC2=O)c1	none | Cmpd fluor yeast inactive | CaMdr1 efflux inh inactive | CaCdr2 efflux inh inactive | CaCdr1 efflux inh inactive
Cc1cc(Cl)ccc1NC(=O)CSc1nnc(Cc2cccs2)n1Cc1ccco1	none | Cmpd fluor yeast inactive | CaMdr1 efflux inh inactive | CaCdr2 efflux inh inactive | CaCdr1 efflux inh inactive
CSc1cccc(N2CC(C(=O)Nc3ccccc3N3CCCC3)CC2=O)c1 (stereo unspecified)	IDE inh 16.2 | IDE inh confirm inactive | HEK293 tox inactive
Cc1nc2ccc(NC(=S)NC3CCCCC3)cc2nc1C	IDE inh 21 | IDE inh confirm inactive | HEK293 tox inactive
